Structures are written as SMILES. About 2,800 (0.9%) of roughly 310,000 compounds were called active. This is one part of a sample in which actives are shown more often than they occur.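 The calls were made as follows: active = B-score of the integrated calcium signal more than 4 SD below the library mean, with starting fluorescence not abnormally high; inactive = the rest.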

This assay is described as follows: RGS4 potentiators or activators, primary screen, cell-based, HEK293 M3R inducible RGS4, calcium flux (AID 463111).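 As to B-score: negative B-score means reduced calcium response which marks RGS4 activation or potentiation.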 As to conditions: HEK293 M3R/inducible RGS4, carbachol calcium flux Fluo4, at 10 µM; stronger effect = lower value. In short, it runs like this: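 Reagent: ECmax carbachol challenge; Test system: M3R-expressing HEK293 line, RGS4 induced by doxycycline; Schedule: overnight RGS4 induction, 30 min dye load 37 °C, 20 min compound RT; Detection: calcium dye Fluo4 fluorescence; Read-out: Agonist-evoked peak-minus-minimum fluorescence over baseline, integrated ratio, B score.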
Background: Calcium flux is commonly read through the fluorescence of an indicator in the cells.
For the molecule `O=C(COC(=O)Cc1ccc(Br)cc1)Nc1c(F)c(F)c(F)c(F)c1F`, the B-score result is “inactive”.

In the case of `CCCCCCC(O)(CCN1CCCCC1)c1ccccc1` (centres undefined), the B-score entry is “inactive”.

Consider `COc1ccc(OCc2cc(C(=O)N3CCCC3)no2)c2ccccc12`, for which the B-score is -7 (active).

Turning to `CC(NCc1nc2ccccc2n1C)C12CC3CC(CC(C3)C1)C2` (centres undefined), the B-score entry was “inactive”.

Turning to `CCOc1cc(C(=S)N2CCOCC2)ccc1OS(=O)(=O)c1ccc(Br)cc1`, the B-score result was “inactive”.

As for `CNC(=O)c1ccsc1NC(=O)c1ccc(S(=O)(=O)N2CCOCC2)cc1`, the B-score entry is “inactive”.

On to `COc1ccc2[nH]cc(/C=C(/C#N)S(=O)(=O)c3ccccc3)c2c1`, for which the B-score entry is “inactive”.

In the case of `COc1ccccc1C(=O)N/C(=C/c1ccc2c(c1)OCO2)C(=O)Nc1cccc(C(=O)O)c1`, the B-score result is “inactive”.

In the case of `COc1ccc2c(c1)C(NS(=O)(=O)OCC(Cl)(Cl)Cl)CCC2` (centres undefined), the B-score entry was “inactive”.

Regarding `COc1ccc(Nc2nc(-c3cccnc3)nc3ccccc23)cn1`, the B-score result was “inactive”.

For the molecule `CCN1CCN(c2sc(S(C)(=O)=O)nc2S(=O)(=O)c2ccc(Cl)cc2)CC1`, the B-score entry is “inactive”.

Consider `Cn1nc(C(F)(F)F)c2cc(NC(=O)OCC(C)(C)C)sc21`, for which the B-score result is “inactive”.

On to `CSCCC(NS(=O)(=O)c1ccc(C)cc1)C(=O)NCCc1c[nH]c2ccccc12` (centres undefined), for which the B-score entry is “inactive”.

For `S=c1[nH]nc(-c2ccc(Cl)cc2)n1CC1CCCO1` (centres undefined), the B-score was -8.73 (active).

Take `CCOC(=O)c1c(NC(=S)Nc2ccccc2)sc2c1CCN(C)C2`: the B-score entry was “inactive”.

Take `Cc1cc(NC(=O)COC(=O)c2ccc(F)c(S(=O)(=O)N3CCOCC3)c2)no1`: the B-score result is “inactive”.

Regarding `COc1ccc(C(=O)N(C)CC(O)c2ccccc2)cc1OC1CCN(C(C)=O)CC1` (centres undefined), the B-score entry is “inactive”.

In the case of `Cc1cc2oc3ccc(NCCC4CCCN4C)cc3c(=O)c2cc1C` (centres undefined), the B-score is -9.61 (active).

On to `Cc1ccc(-c2nc(CS(=O)(=O)CC(=O)NCc3ccc4c(c3)OCO4)c(C)o2)cc1`, for which the B-score result is “inactive”.

Turning to `COc1ccc(C(C(O)C(=O)c2c[nH]c3ccccc23)N2CCN(c3ccccc3)CC2)cc1` (centres undefined), the B-score entry was “inactive”.

For `N/C(=N\OC(=O)COc1ccc([N+](=O)[O-])cc1)c1ccc(Br)cc1`, the B-score entry is “inactive”.

`O=C(Nc1ccc([N+](=O)[O-])cc1)C1CC12CCC2` (centres undefined): the B-score result was “inactive”.

On to `COc1cccc(C2c3[nH]c4ccccc4c3CCN2Cc2cccc(C)n2)c1` (centres undefined), for which the B-score result was “inactive”.

Turning to `O=C(Nc1ccc2c(c1)OCO2)C1CC(c2c(F)cccc2Cl)=NO1` (centres undefined), the B-score entry is “inactive”.

With `O=C(CCN1C(=O)C2C3CCC(C3)C2C1=O)Nc1ccc(Cl)cc1Cl` (centres undefined), the B-score entry is “inactive”.

As to `CC(CC(=O)N1CCN(S(=O)(=O)c2ccccc2)CC1)n1cncn1` (centres undefined), the B-score entry is “inactive”.

Regarding `FC(F)(F)c1cccc(NC(=S)Nc2cccc(Cl)c2)c1`, the B-score entry is “inactive”.

Take `CSc1nnnn1-c1c(C)cc(C)cc1C`: the B-score result is “inactive”.

As to `CCCN1C2=C(C(=O)CCC2)C(c2ccc(O)c(Br)c2)C2=C1CCCC2=O`, the B-score entry was “inactive”.

In the case of `CCOc1cc(/C=N/NC(=O)c2ccc(CSc3nncn3C)cc2)ccc1OCC(=O)N1CCOCC1`, the B-score entry was “inactive”.

As to `COc1cccc(CNC(=O)CCC2CCCN(C(=O)c3ccc(F)c(Cl)c3)C2)c1` (centres undefined), the B-score result was “inactive”.

For the molecule `CC1(C)Cc2c(sc3nc4n(c(=N)c23)CCCCC4)CO1`, the B-score entry was “inactive”.

Take `O=C(c1ccc(-n2cnnn2)cc1)N1CCN(C(c2ccccc2)c2ccccc2)CC1`: the B-score was -7.43 (active).

`Cc1cccc(C(=O)Nc2ccc(CC(=O)O)cc2)c1`: the B-score entry was “inactive”.

In the case of `CN1CCN(C(=O)N2c3ccccc3CCc3ccccc32)CC1`, the B-score is -9.54 (active).

As to `COc1ccc(C2=NN(C(=O)CSc3nc(=O)n4ccc(C)cc4n3)C(c3ccc(C)cc3)C2)cc1` (centres undefined), the B-score entry is “inactive”.

On to `Cc1ccc(OS(=O)(=O)c2ccc(-c3csc(C)n3)s2)c(C)c1`, for which the B-score was -9.64 (active).

As to `CC(CC(=O)Nc1ccc(F)cc1F)S(=O)(=O)c1ccc2c(c1)NC(=O)CO2` (centres undefined), the B-score result was “inactive”.

As for `CNC(=O)c1sc(NCc2ccccc2OC)nc1C`, the B-score result is “inactive”.

On to `Cc1ccccc1CNC(=O)CCC(=O)N1Cc2ccccc2Oc2ncccc21`, for which the B-score result was “inactive”.

For `COc1ccc(N(CC(=O)Nc2cc(OC)ccc2OC)S(=O)(=O)c2c(C)noc2C)cc1`, the B-score entry was “inactive”.

Take `CC(C)c1ccc(/C=C2\NC(=O)NC2=O)cc1`: the B-score is -8.02 (active).

`Cc1nc(N2CCN(c3ccccn3)CC2)c2c(C)c(C(=O)Nc3ccc(F)cc3)sc2n1`: the B-score was -9.74 (active).

For the molecule `CN(C)S(=O)(=O)N1CCC(Oc2cccc(C(=O)NCCCC3CCCC3)c2)CC1`, the B-score was -7.71 (active).

Take `O=C(Cn1ncc(N2CCCC2)c(Br)c1=O)c1ccc(Cl)cc1`: the B-score result is “inactive”.

With `CC[n+]1c(C)n(-c2ccccc2)c2ccc(NC(C)=O)cc21`, the B-score entry is “inactive”.

Turning to `COc1cc(/C=C/C(=O)N2c3ccccc3Sc3ccc(C(F)(F)F)cc32)cc(OC)c1OC`, the B-score result was “inactive”.

With `O=C(CCC1CCN(C(=O)c2cccc(Cl)c2F)CC1)Nc1ccccc1`, the B-score entry is “inactive”.

As to `COC(=O)c1cccc(C(=O)N2CCC(CCC(=O)NCc3ccc(F)cc3)CC2)c1`, the B-score entry was “inactive”.

As to `N/C(=N\OC(=O)Cc1ccc([N+](=O)[O-])cc1)c1ccccn1`, the B-score entry was “inactive”.

As for `Cc1ccc(C(=O)CSc2ccccc2C(=O)O)cc1`, the B-score entry was “inactive”.

Consider `Cc1ccccc1-n1nc(SCC(=O)O)sc1=S`, for which the B-score result was “inactive”.

On to `O=C1Nc2ccc(Br)cc2/C1=N/N=C/C1=C(N2CCOCC2)C(=C\c2ccccc2)/CC1`, for which the B-score entry was “inactive”.

`COC(=O)c1ccc(CN2CCC(CO)(Cc3ccc(OC)cc3)CC2)cc1`: the B-score was -8.7 (active).

With `O=c1cc(CO)oc(C(Nc2cccc([N+](=O)[O-])c2)c2ccccn2)c1O` (centres undefined), the B-score result was “inactive”.

With `CC(=O)N1CCN(S(=O)(=O)c2c(F)cc(F)c(Cl)c2F)CC1`, the B-score result was “inactive”.

Regarding `CC(C)(C)c1ccc(/C=C/C(=O)Nc2ncccn2)cc1`, the B-score entry is “inactive”.

With `CCc1c(C)sc(NC(=O)c2ccc(Br)o2)c1C(=O)OC`, the B-score is -10.4 (active).

On to `O=C(NC(Cc1ccccc1)C(=O)N1CCCC(C(F)(F)F)C1)c1ccccc1` (centres undefined), for which the B-score entry was “inactive”.
